Source: PubChem BioAssay
An excerpt weighted towards active compounds, which were near 2.6% of everything screened.
NR2E3 ag-1 – inhibitors of NR2E3-RetCOR corepressor binding, primary screen, NR2E3 agonist project, biochemical, TR-FRET, GST-NR2E3, biotin-RetCOR | 320,000 tested, 0.12% active | 1536-well | Photoreceptor-specific nuclear receptor (Homo sapiens), Q9Y5X4 | inhibition of corepressor binding, % at 4.78 µM;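 active = percent inhibition above the cutoff of mean plus 3 SD of all tested compounds, set per screening campaign, cut at about 20% in these data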
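Material: NR2E3–RetCOR corepressor complex / Incubation: Compound–protein incubation for 5 h at 4 °C / Dosing: compound at 4.8 µM, single dose / Detection: time-resolved FRET / Benchmarks: high control biotin, low control 0.6% DMSO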
Rev-erbA mod – modulators of Rev-erb alpha DNA binding, primary screen, biochemical, FITC-DNA, fluorescence polarization, uHTS. 370,000 tested, 0.79% active. Nuclear receptor subfamily 1 group D member 1 (Homo sapiens), P20393. Rev-erbα–FITC-DNA binding, 90 min. activity, % at 10 µM. AID 1259318, 2017;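 active = activity above about 14%, limit read from the data; passing the limit was not always enough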
Target sequence (P20393 whole entry, looked up): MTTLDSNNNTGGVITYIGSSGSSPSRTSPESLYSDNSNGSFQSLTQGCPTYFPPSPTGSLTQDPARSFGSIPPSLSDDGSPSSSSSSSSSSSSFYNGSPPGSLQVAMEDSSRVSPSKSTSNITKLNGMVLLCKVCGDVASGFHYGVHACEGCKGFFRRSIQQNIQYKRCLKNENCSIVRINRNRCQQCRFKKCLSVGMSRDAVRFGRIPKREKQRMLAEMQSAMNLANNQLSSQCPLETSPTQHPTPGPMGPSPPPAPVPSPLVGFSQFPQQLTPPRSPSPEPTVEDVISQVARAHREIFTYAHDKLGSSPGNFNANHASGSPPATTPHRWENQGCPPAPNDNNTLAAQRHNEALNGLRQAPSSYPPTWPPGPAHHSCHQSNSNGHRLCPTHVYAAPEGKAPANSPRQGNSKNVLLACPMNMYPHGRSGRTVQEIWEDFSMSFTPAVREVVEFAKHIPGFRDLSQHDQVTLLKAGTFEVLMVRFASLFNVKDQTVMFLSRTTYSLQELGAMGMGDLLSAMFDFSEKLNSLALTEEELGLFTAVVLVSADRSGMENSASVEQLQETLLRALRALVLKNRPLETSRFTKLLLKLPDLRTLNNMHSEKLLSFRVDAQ
NR2E3 ag-2 – NR2E3 agonists in two-hybrid cells, primary screen, cell-based, luminescence, CHO-S, Gal4-NCOR/VP16-NR2E3. Photoreceptor-specific nuclear receptor (Homo sapiens), Q9Y5X4. luciferase. inhibition of corepressor binding, % at 3.98 µM. 360,000 tested, 0.35% active;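 active = inhibition above the mean of all tested compounds plus 3 SD, cut at about 70% in these data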;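 note: higher means lower luciferase signal from less NR2E3 corepressor binding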
PG9 Ab binder – binders of HIV-1 gp120 antibody PG9, primary screen, biochemical, TR-FRET. HIV-1 gp120 / PG9 antibody interaction. TR-FRET gp120-PG9 antibody binding. inhibition, % at 6.7 µM. 360,000 tested, 0.43% active; in the data active = inhibition above about 8.5%
rCAG binder – binders of r(CAG) RNA repeats, primary screen, biochemical, fluorescence | inhibition, % at 3 µM | 370,000 tested, 1.3% active | r(CAG) RNA repeat, TO-PRO-1 dye displacement fluorescence | AID 651821, 2012;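 active = inhibition above the plate cutoff, the mean of all test compounds on that plate plus 3 SD, cut at about 35% in these data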;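 note: higher means more dye released from RNA so lower well fluorescence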
rCAG binder conf – small molecules binding CAG repeat RNA – biochemical, fluorescence, confirmation; shares compounds with rCAG binder; inhibition, % at 3 µM; r(CAG) RNA repeat, TO-PRO-1 dye displacement fluorescence; AID 652065, 2013; 4,300 tested, 70% active;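 active = inhibition above a per-plate cutoff, the mean inhibition of sample wells plus 3 SD, cut at about 35% in these data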;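 note: loss of TO-PRO-1 fluorescence as compound displaces dye from 1x1 AA loop RNA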
dCAG dye counter – displacement of TO-PRO-1 from CAG DNA duplex, counter-screen for rCAG RNA repeat binder project, biochemical, fluorescence, TO-PRO-1 dye, d(CAG) DNA oligo; d(CAG) DNA oligo TO-PRO-1 dye displacement; 4,300 tested, 94% active; shares compounds with rCAG binder; AID 652068, 2013; inhibition, % at 3 µM;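 active = inhibition above its plate's cutoff, the mean test-well inhibition plus 3 SD, cut at about 4.8% in these data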;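 note: hits displace the dye from DNA and so lower well fluorescence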
DNA CAG DR – inhibitors of DNA CAG/GTC TO-PRO-1 complex, dose response, counter-screen for rCAG RNA repeat binder project, biochemical, fluorescence, TO-PRO-1 dye; shares compounds with rCAG binder; DNA CAG/GTC duplex TO-PRO-1 dye displacement fluorescence; 250 tested, 20% active; IC50, µM; in the data active = IC50 below about 10 µM
Numbers stand for hits; - = inactive; . = no result shown.

SMILES	NR2E3 ag-1	Rev-erbA mod	NR2E3 ag-2	PG9 Ab binder	rCAG binder	rCAG binder conf	dCAG dye counter	others
CC(=O)Oc1cc(C)c(Cl)c2c(OC(C)=O)cc(C(C)=O)c(O)c12	.	-	.	-	40.2	-	6.8
O=C1NN(c2ccccc2)C(=O)/C1=C/c1coc2ccccc2c1=O	-	-	-	-	39	-	-
COc1ccc(N=C2NC(=O)/C(=C\C=C\c3ccco3)S2)cc1	.	-	-	-	44	-	17
CC(C)(C)OC(=O)N1CCC(NC(=O)c2[nH]c(C(F)(F)F)nc2-c2ccccc2)CC1	.	-	-	-	-	.	.
O=C(Nc1ccn(CCCNCc2cccc3ccccc23)c(=O)n1)OCc1ccccc1	.	-	-	-	-	.	.
CSc1nnc(-c2ccccc2N=Cc2c(C)[nH]n(-c3ccc4ccccc4c3)c2=O)c(=O)[nH]1	-	-	-	-	68	71	32	DNA CAG DR=9.2
Cc1cc(=O)oc2cc(OCC(=O)Nc3ccc4[nH]c(=O)[nH]c4c3)ccc12	-	-	-	-	-	.	.
CCCSc1nnc(NC(=O)CSc2sc3c(O)cc(=O)[nH]c3c2C#N)s1	-	-	-	-	65	80	46
CC1(C(=O)NS(=O)(=O)c2ccc3c(c2)CCO3)CCN1C(=O)Cc1ccc(-c2ccccc2)cc1 (stereo not given)	.	-	-	-	47	70	27	DNA CAG DR=-
CC1CN(C(=O)COC(=O)/C=C/c2cccc([N+](=O)[O-])c2)CC(C)O1 (stereo not given)	.	-	-	-	-	.	.
O=[N+]([O-])c1cc(/C=N\Nc2nc(-c3ccccc3)cs2)ccc1O	-	-	-	-	65.6	53.8	22.9
COc1cc(OC)c(C(=O)OCC(=O)N2CCN(S(=O)(=O)c3ccc(C)cc3C)CC2)cc1OC	.	-	-	-	-	.	.
NC(c1ccccc1)c1csc(Nc2ccc(C(=O)NCCCO)cn2)n1 (stereo not given)	.	-	-	-	-	.	.
CCOC(=O)c1c(-c2ccc(C)cc2)csc1NC(=O)/C(C#N)=C/c1ccc(O)c(OC)c1	.	-	-	-	37	74	48
O=C(CSc1nnc(-c2cccc(Br)c2)o1)N1CCNC1=O	.	-	-	-	-	.	.
Cc1ccc(CN2CCC[C@]3(N[C@H](c4ccc(C)cc4)[C@@H]4C(=O)N(Cc5ccccc5)C(=O)[C@@H]43)C2=O)cc1	.	-	-	-	-	.	.
O=C(CCCN1C(=O)/C(=C\c2cccs2)SC1=S)Nc1ccc(O)cc1C(=O)O	-	-	-	-	60	60	23
COc1cc(OC)cc(C(=O)Nc2ccc(S(=O)(=O)Nc3cc(C)nc(C)n3)cc2)c1	-	-	.	-	-	.	.
Clc1cccc(Cc2c(-c3cccc(Br)c3)nc3ccc(Cl)cn23)c1	.	-	-	-	44.7	-	9.9
CC1=NN(c2cccc(C(=O)O)c2)C(=O)/C1=C\C=C\c1ccco1	-	-	-	-	56	64	26
CCCCCCOC(=O)Nc1ccc(S(=O)(=O)Nc2cccc([N+](=O)[O-])c2)cc1	-	-	-	-	45.0	45.9	13.6
COc1ccc(-c2oc(=O)c3cc(OC)c(OC)cc3c2C#CCCCO)cc1	.	-	-	-	-	.	.
